Laboratory results: the RNAGym collection of RNA variant scans (doi:10.1126/science.aae0568)
This sample holds only a part of the variants without activity.

B1: tRNA (parent)
chain: GUUCCGUUGGCGUAAUGGUAACGCGUCUCCCUCCUAAGGAGAAGACUGCGGGUUCGAGUCCCGUACGGAACG

Variants of: B1
Experiment: yeast fitness relative to wild type (ratio to wild type); higher = fitter; tRNA-Arg(CCU), competitive growth, 37 C, YPD
Method in brief: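 Gene amplicons from the start population and from each of six end populations were read by 100-nucleotide paired-end sequencing. Those end populations came from pooled Saccharomyces cerevisiae strains carrying tRNA-Arg(CCU) gene variants at the native locus, competed in YPD at 37°C for 24 hours. Fitness relative to wild type was worked out from changes in genotype frequencies. Genotypes needed ≥ 100 starting reads, and estimates < 0.5 were set to 0.5.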

Row | Variant | yeast fitness
1 | GUUUCGCUGACGUUAUGGUAACGCGUGUCCCUCCUGAGGAGAAGACUGCGGGUUCGAGUCCCGUACGGAACG | 0.505
2 | GUUUCGCUGGCGUAAUGGUAACACGUCUCCCUCCUAAGGUGCAGACUGCGGGUUCGAGUCCCGUACGGAACG | ≤ 0.5
3 | GUUUCGGUGGCGUUAUGGUAACGCGUCUCCCUCCUAAGGAGAAGACUGCGGGUUCGAGUCCCGUACGGAACG | ≤ 0.5
4 | GUUUCGGUGGCGUAAUGGUAACGCGUCUCCCUCCUAGGGAGAAGACUGCGGGUUCGAGUCCCGUACGGAACG | 0.536
5 | GUUUCGGUGGCGUAAUGGUAACGCGUCUCCCUCGUAAGGAGAAGACUGCGGGUUCGAGUCCCGUACGGAACG | 0.554
6 | GUUUCGGUGGCGUAAUGGUAACGCGUCUCCCUCGUAAGGAGAAGACUGCGGGUUCGAGUCCCGUACGGAUCG | ≤ 0.5
7 | GUUUCGGUGGCGUAAUGGUAACGCGUCUCCCUCGUAAGGAGAAGACUGCGGGUUUGAGUCCCGUACGGAACG | 0.563
8 | GUUUCGGUGGCGUAAUGGUAACGCGUCUCCCUCGUAAGGAGAAGACUCCGGGUUCGAGUCUCGUACGGAACG | ≤ 0.5
9 | GUUUCGUAGGCGUUAUGGUCACGCGUCUCCCUCCUCAGGAGACGACUGCGGGUUCGACUCACGUACGGAACG | ≤ 0.5
10 | GUUUCGUAGGCGUAAUGGUGACGAGUCUCCCUCCUAAGGAGAAGACUGCGGCUUCGAGUCCCGUACGGAACG | 0.598
11 | GUUUCGUAGGCGUAAUGGUAACGCGUCUCCCUCCUACGGAGAAGACUGCGGGUUCGAGUCCCGUACGGAACG | 0.821
12 | GUUUCGUAGGCGUAAUGGUAACGCGUCUCUCGCCAAAGGAGAAGACUGCGGGUUCGAGUCCUGUACGGCACG | ≤ 0.5
13 | GUUUCGUAGGCGCAAUGGUAACGCGUCUCCCUCCUAAGGAGAAGACUGCGGGUUCGUGUGCCGUACGCAACG | ≤ 0.5
14 | GUUUCGUAGGCGCAAUGGUAACGCGUCUCCCUCCUAAGGAGAAGAAUGCGGGUUCGAGUCCCGUACGGAACG | 0.619
15 | GUUUCGUAGGCGUAAUGGUAACGCGUCUCCCGCCAAAGGAGAAGACUGCGGGUUCGAGUCCCGUACGUAACG | ≤ 0.5
16 | GUUUCGUCGGCGUAAUGGUGACGCGUCUCCCUCCUAAGGAGACGACUGAGGGUUCGAGUCCCGUAAGGAACG | ≤ 0.5
17 | GUUUCGUCGGCGUAAUGGUAACGCGUCUCCCUCCUAAGGUGAAGACUGCCGGUUCGAGUCCCGUACGGAACG | ≤ 0.5
18 | GUUUCGUCGGCGUAAUGGUAACGCGUCUCCCUCCUAAGGAGCAGACUGCGGGUUCGAGUCCCGUACGGAACG | 0.539
19 | GUUUCGUCGGCGUAAUGGUAACGCGUCUCCCUCCUAAGGAGGAGACUGCGGGUUCGAGUCCCGUACGGAACG | 0.69

Row | Variant | yeast fitness
20 | GUUUCGUCGGAAUAAUGGUAACGCGUCCCCCUCCUAAGGAGAACACUGCGGGUUCGAGUCCCGUACGGAACG | ≤ 0.5
21 | GUUUCGUCGGCGUAAUGGUAACGCGUCUUCCUCCUAAGGAGAUGACUGCGGGUUCGAGUCCCGUACGGAACG | ≤ 0.5
22 | GUUUCGUGGGCGUAUUGGUAACGCGUCUCCCUCCUAAGGAGAAGACUGCGGGUUCGAGUCCUGUACGGAACG | ≤ 0.5
23 | GUUUCGUGGGCAUAAUGGUAACGCGUCUCCCUCCUAAGGAGAAGACUGCGGGUUCGAGUCCCGUACGGAACG | 0.539
24 | GUUUCGUGGGCAUAAUGGUAACGCGUCUCCCUCCUAAGGAGAAGACUGCGGGUGCGAGUCCCGUACGGAACG | ≤ 0.5
25 | GUUUCGUUGGCGAUAUGGUAACGCGUCUUCCUCCUAGGGAGAAGACUGCGGGUUCGAGUCCCGUACAGAACG | ≤ 0.5
26 | GUUUCGUUGGCGAUAUGGUAACGCGUCUUUCUCCUAGGGAGAAGACUGCGGGUUCGAGUCCCGUACGGAACG | ≤ 0.5
27 | GUUUCGUUGGCGAUAUGGUAACGCGUCUCCCACCUAAGGAGAAGACUGCGGGUUCGACUCCCGUACGGAACG | ≤ 0.5
28 | GUUUCGUUGGCGCAAUGGUAACGUGUCUCCCUCCUAAGGAGAAGACUGUGGGUUCGAGUCCCGUACGGAACG | ≤ 0.5
29 | GUUUCGUUGGCGCAAUGGUAACGCGUCUGCCUCCUAACGAGAAGACUGCGGGUUCGAGUCCCGUACGGAACG | ≤ 0.5
30 | GUUUCGUUGGCGCAAUGGUAACGCGUCUCGCUCCUAAGGAGAAGACUGCGGGUUUGAGUCCCGUACGGAACG | 0.761
31 | GUUUCGUUGGCGCAAUGGUAACGCGUCUCGCUCCUAAGGAGAAGACUUCGGGUUCGAGUCCCGUACGGAUCG | ≤ 0.5
32 | GUUUCGUUGGCGCAAUGGUAACGCGUCUCCCUCCUAAGGAGAAGACUGCGGGUUCGAGUCCCGUAUGGACCG | 0.618
33 | GUUUCGUUGGCGGAAUGGUAACGCGUCUCCCUCCUUAGGAGAAGACUGCGGGUUCGAGUCCCGUACGGAACG | 0.655
34 | GUUUCGUUGGCGGAAUGGUAACGCGUCUCCCUCCUAAGGAGAAGACUGAGGGUUUGAGUUUCGUACGGAACG | ≤ 0.5
35 | GUUUCGUUGGCGUAAAGGUAACGCGUCUCCCUCCUAAGGAGAAGACUGCGGGUUCGAGUCCCGUACGGAACG | 0.993
36 | GUUUCGUUGGCGUAAAGGUCACGCGUCUCCCUCCUAAGGAGAAGACUGCGGGUUCGAGUCCCGUACGGAACG | 0.58
37 | GUUUCGUUGGCGUAAAGGUCACGCGUCUCCCUCCUAAGGAGAAGACUGCGGGUACGAGUCCCGUACUGAACG | ≤ 0.5
